What was measured:
[1] = Growth inhibition of human HCT116 cells after 48 hrs; assay type: functional; settings: HCT-116, 48 h
Method in brief: (§1)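 NCI-60 human tumour cell line panel screen run at the US National Cancer Institute under its standard cytotoxicity protocol. It covers leukaemia, NSCLC, colon, CNS, melanoma, ovarian, renal, prostate and breast lines. An initial single-dose test was followed by five-dose testing with 48 h compound exposure.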

Saccharomyces cerevisiae = experiment: Antimicrobial activity against Saccharomyces cerevisiae assessed as inhibition at 20 ug/6 mm disk after 1 to 2 days by agar diffusion assay; assay type: functional
Method in brief: (§2)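 Standard agar diffusion: 6-mm paper disks loaded with 20 µg of compound were placed on inoculated plates. Inhibition-zone diameter (mm) was read after 1 and 2 days of growth.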

ACHN = experiment: Growth inhibition of human ACHN cells after 48 hrs; assay type: functional; method in brief: as §1
MDA-MB-435 = experiment: Growth inhibition of human MDA-MB-435 cells after 48 hrs; assay type: functional; settings: MDA-MB-435, 48 h; method in brief: as §1
T47D = experiment: Growth inhibition of human T47D cells after 48 hrs; assay type: functional
Method in brief: (§3)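 Run by the NCI 58-cell-line screen under its standard cytotoxicity protocol. Compounds were first tested at a single dose, then at five doses. Cells were exposed to compound for 48 h.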

[2] = Growth inhibition of human SF539 cells after 48 hrs; assay type: functional; settings: SF-539, 48 h; method in brief: as §1
NCI-H322M = experiment: Growth inhibition of human NCI-H322M cells after 48 hrs; assay type: functional; method in brief: as §1
[3] = Growth inhibition of human UO31 cells after 48 hrs; assay type: functional; settings: UO-31, 48 h; method in brief: as §3
HL-60(TB) = experiment: Growth inhibition of human HL-60(TB) cells after 48 hrs; assay type: functional; settings: HL-60, 48 h; method in brief: as §1
SW-620 = experiment: Growth inhibition of human SW620 cells after 48 hrs; assay type: functional; settings: SW-620, 48 h; method in brief: as §3
[4] = Growth inhibition of human LOXIMVI cells after 48 hrs; assay type: functional; settings: LOX IMVI; method in brief: as §1
NCI-H522 = experiment: Growth inhibition of human NCI-H522 cells after 48 hrs; assay type: functional; settings: NCI-H522, 48 h; method in brief: as §1
Klebsiella pneumoniae = experiment: Antimicrobial activity against Klebsiella pneumoniae assessed as inhibition at 20 ug/6 mm disk after 1 to 2 days by agar diffusion assay; assay type: functional; method in brief: as §2
M14 = experiment: Growth inhibition of human M14 cells after 48 hrs; assay type: functional; settings: M14, 48 h; method in brief: as §1
CAKI-1 = experiment: Growth inhibition of human CAKI-1 cells after 48 hrs; assay type: functional; settings: CAKI-1, 48 h; method in brief: as §1
[5] = Growth inhibition of human RPMI8226 cells after 48 hrs; assay type: functional; settings: RPMI-8226, 48 h; method in brief: as §1
K562 = experiment: Growth inhibition of human K562 cells after 48 hrs; assay type: functional; settings: K562, 48 h; method in brief: as §1
[6] = Growth inhibition of human UACC257 cells after 48 hrs; assay type: functional; settings: UACC-257, 48 h; method in brief: as §3
Mycolicibacterium phlei = experiment: Antimicrobial activity against Mycobacterium phlei assessed as inhibition at 20 ug/6 mm disk after 1 to 2 days by agar diffusion assay; assay type: functional; method in brief: as §2
786-0 = experiment: Growth inhibition of human 786-0 cells after 48 hrs; assay type: functional; settings: 786-0, 48 h; method in brief: as §1
[7] = Growth inhibition of human HOP92 cells after 48 hrs; assay type: functional; settings: HOP-92, 48 h; method in brief: as §1
[8] = Growth inhibition of human OVCAR4 cells after 48 hrs; assay type: functional; settings: OVCAR-4, 48 h; method in brief: as §1
Aspergillus niger = experiment: Antimicrobial activity against Aspergillus niger assessed as inhibition at 20 ug/6 mm disk after 1 to 2 days by agar diffusion assay; assay type: functional; method in brief: as §2
MCF7 = experiment: Cytotoxicity against human MCF7 cells assessed as cell viability after 24 hrs incubation by MTT assay; assay type: functional, cell-based; settings: MCF7, 24 h
Method in brief: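 Cell lines came from DSMZ; primary human fibroblasts served as non-cancer controls. Cells were grown in medium with 10% FCS, seeded at 50,000 cells/ml, and grown 2 days at 37 °C, 10% CO2. Serial dilutions were then added for 24 h. MTT (final 0.5 mg/ml) was added for 2 h. Formazan was pelleted, PBS-washed, dissolved in isopropanol/0.4% HCl and read at 590 nm. Two parallel experiments were run. IC50 was taken as the concentration giving 50% of untreated-control absorbance.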

[9] = Growth inhibition of human NCI-ADR-RES cells after 48 hrs; assay type: functional; method in brief: as §1
Micrococcus luteus = experiment: Antimicrobial activity against Micrococcus luteus assessed as inhibition at 20 ug/6 mm disk after 1 to 2 days by agar diffusion assay; assay type: functional; method in brief: as §2
A549 = experiment: Growth inhibition of human A549/ATCC cells after 48 hrs; assay type: functional; settings: A549, 48 h; method in brief: as §1
[10] = Growth inhibition of human PC3 cells after 48 hrs; assay type: functional; settings: PC-3, 48 h; method in brief: as §1
[11] = Growth inhibition of human HCT15 cells after 48 hrs; assay type: functional; settings: HCT-15, 48 h; method in brief: as §1
[12] = Octanol-water partition coefficient, log P of the compound by HPLC analysis; assay type: physicochemical
Method in brief: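 Lipophilicity was measured by reversed-phase HPLC on a Nucleosil C18 column with isocratic water/methanol (3:1) at 0.5 ml/min and UV detection at 230 and 245 nm. Dead time was set with thiourea (t0 0.728 min). Retention factor was k = (tR − t0)/t0, and log P came from a calibration against at least six reference compounds.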

[13] = Growth inhibition of human UACC62 cells after 48 hrs; assay type: functional; settings: UACC-62, 48 h; method in brief: as §3
[14] = read-out: pLC50 (the source's name) (converted)

Question: For COc1ccc(N(CC(=O)NCCC[Te]c2ccccc2)C(=O)CNC(=O)OC(C)(C)C)cc1, which GI50 [1] is on record?
Answer: 2.09 µM

Question: What about the CC50 [1, 14] of the same molecule?
Answer: 49 µM

Question: And the TGI ([1]; read-out: pTGI (converted))?
Answer: 6.46 µM

Question: What about the “diameter of the inhibition zone (DIZ)” value (Saccharomyces cerevisiae) of the same molecule?
Answer: 0 mm

Question: What about the GI50 (ACHN) of the same molecule?
Answer: 1.55 µM

Question: What about the LC50 (ACHN) of the same molecule?
Answer: > 100 µM

Question: And the TGI (ACHN; read-out: pTGI (converted))?
Answer: 8.71 µM

Question: What about the GI50 (MDA-MB-435) of the same molecule?
Answer: 3.31 µM

Question: And the CC50 (MDA-MB-435; [14])?
Answer: 51.3 µM

Question: And the TGI (MDA-MB-435; read-out: pTGI (converted))?
Answer: 13.5 µM

Question: What about the GI50 (T47D) of the same molecule?
Answer: 11.2 µM

Question: And the LC50 (T47D)?
Answer: > 100 µM

Question: And the TGI (T47D; read-out: pTGI (converted))?
Answer: 40.7 µM

Question: And the GI50 [2]?
Answer: 2.14 µM

Question: What about the CC50 [2, 14] of the same molecule?
Answer: 15.8 µM

Question: What about the TGI ([2]; read-out: pTGI (converted)) of the same molecule?
Answer: 4.79 µM

Question: What about the GI50 (NCI-H322M) of the same molecule?
Answer: 2.29 µM

Question: And the CC50 (NCI-H322M; [14])?
Answer: > 100 µM

Question: And the TGI (NCI-H322M; read-out: pTGI (converted))?
Answer: 6.61 µM

Question: What about the GI50 [3] of the same molecule?
Answer: 2.4 µM

Question: And the LC50 [3]?
Answer: > 100 µM

Question: What about the TGI ([3]; read-out: pTGI (converted)) of the same molecule?
Answer: 9.12 µM

Question: What about the GI50 (HL-60(TB)) of the same molecule?
Answer: 2.09 µM

Question: And the CC50 (HL-60(TB); [14])?
Answer: > 100 µM

Question: And the TGI (HL-60(TB); read-out: pTGI (converted))?
Answer: 5.62 µM

Question: And the GI50 (SW-620)?
Answer: 3.47 µM

Question: What about the CC50 (SW-620; [14]) of the same molecule?
Answer: > 100 µM

Question: What about the TGI (SW-620; read-out: pTGI (converted)) of the same molecule?
Answer: 14.5 µM

Question: And the GI50 [4]?
Answer: 2.34 µM

Question: And the LC50 [4]?
Answer: 34.7 µM

Question: What about the TGI ([4]; read-out: pTGI (converted)) of the same molecule?
Answer: 5.75 µM

Question: What about the GI50 (NCI-H522) of the same molecule?
Answer: 2.57 µM

Question: And the CC50 (NCI-H522; [14])?
Answer: 56.2 µM

Question: And the TGI (NCI-H522; read-out: pTGI (converted))?
Answer: 10.5 µM

Question: What about the “diameter of the inhibition zone (DIZ)” value (Klebsiella pneumoniae) of the same molecule?
Answer: 12 mm

Question: What about the GI50 (M14) of the same molecule?
Answer: 3.55 µM

Question: What about the CC50 (M14; [14]) of the same molecule?
Answer: 45.7 µM

Question: What about the TGI (M14; read-out: pTGI (converted)) of the same molecule?
Answer: 10.7 µM

Question: What about the GI50 (CAKI-1) of the same molecule?
Answer: 2.09 µM

Question: What about the LC50 (CAKI-1) of the same molecule?
Answer: > 100 µM

Question: What about the TGI (CAKI-1; read-out: pTGI (converted)) of the same molecule?
Answer: 5.62 µM

Question: And the GI50 [5]?
Answer: 2.4 µM

Question: And the CC50 [5, 14]?
Answer: > 100 µM

Question: And the TGI ([5]; read-out: pTGI (converted))?
Answer: 7.24 µM

Question: And the GI50 (K562)?
Answer: 5.5 µM

Question: And the CC50 (K562; [14])?
Answer: > 100 µM

Question: And the TGI (K562; read-out: pTGI (converted))?
Answer: > 100 µM

Question: What about the GI50 [6] of the same molecule?
Answer: 8.51 µM

Question: And the CC50 [6, 14]?
Answer: 61.7 µM

Question: What about the TGI ([6]; read-out: pTGI (converted)) of the same molecule?
Answer: 24 µM

Question: And the “diameter of the inhibition zone (DIZ)” value (Mycolicibacterium phlei)?
Answer: 12 mm

Question: And the GI50 (786-0)?
Answer: 3.72 µM

Question: What about the LC50 (786-0) of the same molecule?
Answer: 56.2 µM

Question: And the TGI (786-0; read-out: pTGI (converted))?
Answer: 12.9 µM

Question: And the GI50 [7]?
Answer: 2.95 µM

Question: And the CC50 [7, 14]?
Answer: 66.1 µM

Question: What about the TGI ([7]; read-out: pTGI (converted)) of the same molecule?
Answer: 4.9 µM

Question: What about the GI50 [8] of the same molecule?
Answer: 22.4 µM

Question: What about the LC50 [8] of the same molecule?
Answer: > 100 µM

Question: And the TGI ([8]; read-out: pTGI (converted))?
Answer: > 100 µM

Question: And the “diameter of the inhibition zone (DIZ)” value (Aspergillus niger)?
Answer: 0 mm

Question: And the IC50 (MCF7)?
Answer: 5 µM

Question: And the GI50 [9]?
Answer: 2.88 µM

Question: What about the LC50 [9] of the same molecule?
Answer: > 100 µM

Question: What about the TGI ([9]; read-out: pTGI (converted)) of the same molecule?
Answer: 7.24 µM

Question: What about the “diameter of the inhibition zone (DIZ)” value (Micrococcus luteus) of the same molecule?
Answer: 7 mm

Question: What about the GI50 (A549) of the same molecule?
Answer: 0.525 µM

Question: What about the CC50 (A549; [14]) of the same molecule?
Answer: 6.76 µM

Question: And the TGI (A549; read-out: pTGI (converted))?
Answer: 2.19 µM

Question: And the GI50 [10]?
Answer: 1.7 µM

Question: And the LC50 [10]?
Answer: > 100 µM

Question: And the TGI ([10]; read-out: pTGI (converted))?
Answer: 10 µM

Question: And the GI50 [11]?
Answer: 3.16 µM

Question: And the CC50 [11, 14]?
Answer: 93.3 µM

Question: And the TGI ([11]; read-out: pTGI (converted))?
Answer: 10.5 µM

Question: What about the logP [12] of the same molecule?
Answer: 4.2

Question: What about the GI50 [13] of the same molecule?
Answer: 1.66 µM

Question: And the CC50 [13, 14]?
Answer: 8.71 µM

Question: What about the TGI ([13]; read-out: pTGI (converted)) of the same molecule?
Answer: 3.8 µM

From ChEMBL document CHEMBL3351600, “Sulfur, selenium and tellurium pseudopeptides: synthesis and biological evaluation” (Bioorg Med Chem, 2014)
